Reference: ChEMBL document CHEMBL2311431, “Synthesis and biological evaluation of some 5-arylidene-2-(1,3-thiazol-2-ylimino)-1,3-thiazolidin-4-ones as dual anti-inflammatory/antimicrobial agents” (Bioorg Med Chem, 2013)
pIC50: −log10 of the molar value. ≈ marks a conversion by molar mass, not a printed value. Calls of active or inactive are those of the source. The calls are words filed in the database; no cut-off is given here.

How the values were obtained:
[1] = tested on: Mus musculus; experiment: Acute toxicity in AKR mouse up to 0.5 mmol/kg, ip; assay type: organism-based; conditions: in vivo
[2] = tested on: Mus musculus; experiment: Antiinflammatory activity in AKR mouse assessed as inhibition of carrageenan-induced paw edema at 0.01 mmol/kg, ip measured after 3.5 hrs of carrageenan-challenge; assay type: functional
Method in brief: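 AKR mice of both sexes (pregnant females excluded), 6-10 per group, fasted during the experiment. Edema induced by intradermal 0.05 mL of 2% carrageenin into the right hind paw. Compound given at 0.01 mmol/kg ip, suspended in water with Tween-80, at the same time as carrageenin.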

[3] = target: T1, Prostaglandin G/H synthase 1 (Ovis aries) (UniProt P05979); experiment: (§1) Inhibition of ovine COX1 assessed as inhibition of PGF2a production by enzyme immunoassay; parameters: concentration or dose not given beside the values; conditions: concentration not given here
T1 sequence (whole entry): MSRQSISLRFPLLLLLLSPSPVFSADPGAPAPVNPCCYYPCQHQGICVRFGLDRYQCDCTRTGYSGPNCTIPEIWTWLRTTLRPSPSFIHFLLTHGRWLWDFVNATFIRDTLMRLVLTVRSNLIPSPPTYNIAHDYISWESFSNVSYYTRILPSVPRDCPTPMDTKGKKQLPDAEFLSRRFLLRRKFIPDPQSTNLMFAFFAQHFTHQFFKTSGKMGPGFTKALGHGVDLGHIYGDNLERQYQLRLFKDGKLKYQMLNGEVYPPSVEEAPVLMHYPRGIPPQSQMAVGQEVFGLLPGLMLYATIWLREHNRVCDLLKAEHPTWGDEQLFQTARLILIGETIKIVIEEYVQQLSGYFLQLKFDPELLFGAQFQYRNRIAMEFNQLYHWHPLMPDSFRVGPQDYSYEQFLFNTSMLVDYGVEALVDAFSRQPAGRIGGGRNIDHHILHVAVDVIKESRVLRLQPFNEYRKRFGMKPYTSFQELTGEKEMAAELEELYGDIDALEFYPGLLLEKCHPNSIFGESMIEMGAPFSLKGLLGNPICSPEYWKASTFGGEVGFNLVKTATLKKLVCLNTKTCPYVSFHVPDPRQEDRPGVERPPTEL
Method in brief: (§2)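 Ovine COX-1 from a commercial screening kit, tested with 0.1 µM arachidonic acid, which is below the saturating level. COX-derived PGH2 is reduced by SnCl2 to PGF2a, quantified by enzyme immunoassay with a broad prostaglandin antibody. At least triplicate.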

[4] = target: T2, Prostaglandin G/H synthase 1 (Ovis aries, UniProt P05979); experiment: as §1; method in brief: as §2
T2 sequence (P05979 whole entry): T1 sequence (whole entry)

[5] = (§3) Inhibition of soybean lipoxygenase assessed as inhibition of sodium linolate conversion to 13-hydroperoxylinoleic acid after 4 mins by spectrophotometry; parameters: species or system Glycine max; conditions: read-out: IC50
[6] = tested on: Glycine max; experiment: as §3
[7] = tested on: Aspergillus niger; experiment: Fungicidal activity against Aspergillus niger ATCC 6275 after 72 hrs by serial subcultivation method; assay type: functional; conditions: ATCC 6275, 72 h
[8] = tested on: Aspergillus niger; experiment: Antifungal activity against Aspergillus niger ATCC 6275 after 72 hrs by serial dilution technique; assay type: functional; conditions: ATCC 6275, 72 h
Method in brief: (§4)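 Serial dilution in malt broth; compounds from 1 mg/ml stocks in 5% DMSO; 72 h at 28 °C. MIC is the lowest concentration with no visible growth under a binocular microscope. Run in duplicate, repeated three times.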

[9] = tested on: Aspergillus fumigatus; experiment: Fungicidal activity against Aspergillus fumigatus after 72 hrs by serial subcultivation method; assay type: functional
[10] = tested on: Aspergillus flavus; experiment: Fungicidal activity against Aspergillus flavus ATCC 9643 after 72 hrs by serial subcultivation method; assay type: functional; conditions: ATCC 9643, 72 h
[11] = tested on: Trichoderma viride; experiment: Fungicidal activity against Trichoderma viride IAM 5061 after 72 hrs by serial subcultivation method; assay type: functional; conditions: IAM 5061, 72 h
[12] = tested on: Penicillium ochrochloron; experiment: Fungicidal activity against Penicillium ochrochloron ATCC 9112 after 72 hrs by serial subcultivation method; assay type: functional; conditions: ATCC 9112, 72 h
[13] = tested on: Aspergillus flavus; experiment: Antifungal activity against Aspergillus flavus ATCC 9643 after 72 hrs by serial dilution technique; assay type: functional; conditions: ATCC 9643, 72 h; method in brief: as §4
[14] = tested on: Talaromyces funiculosus; experiment: Fungicidal activity against Penicillium funiculosum ATCC 36839 after 72 hrs by serial subcultivation method; assay type: functional; conditions: ATCC 36839, 72 h
[15] = tested on: Aspergillus fumigatus; experiment: Antifungal activity against Aspergillus fumigatus after 72 hrs by serial dilution technique; assay type: functional; method in brief: as §4
[16] = tested on: Trichoderma viride; experiment: Antifungal activity against Trichoderma viride IAM 5061 after 72 hrs by serial dilution technique; assay type: functional; conditions: IAM 5061, 72 h; method in brief: as §4
[17] = tested on: Penicillium ochrochloron; experiment: Antifungal activity against Penicillium ochrochloron ATCC 9112 after 72 hrs by serial dilution technique; assay type: functional; conditions: ATCC 9112, 72 h; method in brief: as §4
[18] = tested on: Talaromyces funiculosus; experiment: Antifungal activity against Penicillium funiculosum ATCC 36839 after 72 hrs by serial dilution technique; assay type: functional; conditions: ATCC 36839, 72 h; method in brief: as §4
[19] = tested on: Escherichia coli; experiment: Bactericidal activity against Escherichia coli ATCC 35210 after 72 hrs by serial subcultivation method; assay type: functional; conditions: ATCC 35210, 72 h
[20] = tested on: Pseudomonas aeruginosa; experiment: Bactericidal activity against Pseudomonas aeruginosa ATCC 27853 after 72 hrs by serial subcultivation method; assay type: functional; conditions: ATCC 27853, 72 h
[21] = tested on: Listeria monocytogenes; experiment: Bactericidal activity against Listeria monocytogenes NCTC 7973 after 72 hrs by serial subcultivation method; assay type: functional; conditions: NCTC 7973, 72 h
[22] = tested on: Bacillus cereus; experiment: Bactericidal activity against Bacillus cereus clinical isolate after 72 hrs by serial subcultivation method; assay type: functional
[23] = tested on: Micrococcus flavus; experiment: Bactericidal activity against Micrococcus flavus ATCC 10240 after 72 hrs by serial subcultivation method; assay type: functional; conditions: ATCC 10240, 72 h
[24] = tested on: Staphylococcus aureus; experiment: Bactericidal activity against Staphylococcus aureus ATCC 6538 after 72 hrs by serial subcultivation method; assay type: functional; conditions: ATCC 6538, 72 h
[25] = tested on: Escherichia coli; experiment: Antibacterial activity against Escherichia coli ATCC 35210 after 24 hr by microdilution test; assay type: functional; conditions: ATCC 35210, 24 h
Method in brief: (§5)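 Broth microdilution in LB medium, about 1.0×10^4 cfu per well; compounds from 1 mg/ml stocks in 5% DMSO. Incubated 24 h. MIC is the lowest concentration with no visible growth under a binocular microscope. Run in duplicate, repeated three times.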

[26] = tested on: Listeria monocytogenes; experiment: Antibacterial activity against Listeria monocytogenes NCTC 7973 after 24 hr by microdilution test; assay type: functional; conditions: NCTC 7973, 24 h; method in brief: as §5
[27] = tested on: Pseudomonas aeruginosa; experiment: Antibacterial activity against Pseudomonas aeruginosa ATCC 27853 after 24 hr by microdilution test; assay type: functional; conditions: ATCC 27853, 24 h; method in brief: as §5
[28] = tested on: Micrococcus flavus; experiment: Antibacterial activity against Micrococcus flavus ATCC 10240 after 24 hr by microdilution test; assay type: functional; conditions: ATCC 10240, 24 h; method in brief: as §5
[29] = tested on: Bacillus cereus; experiment: Antibacterial activity against Bacillus cereus clinical isolate after 24 hr by microdilution test; assay type: functional; method in brief: as §5
[30] = tested on: Staphylococcus aureus; experiment: Antibacterial activity against Staphylococcus aureus ATCC 6538 after 24 hr by microdilution test; assay type: functional; conditions: ATCC 6538, 24 h; method in brief: as §5

For `O=C1N/C(=N\c2nccs2)S/C1=C\c1c(Cl)cccc1Cl`, the Activity [1] was “Non-toxic”, the inhibition in vivo at 10 µmol/kg [2] was 58.5% and the inhibition [3] was 100%. It also gave a pIC50 [4] of 4.11, a pIC50 [5] of 3.86 and an inhibition [6] of 43%. It also gave an MFC [7] of 70.2 µM (≈ 25 µg/mL), an MIC [8] of 56.2 µM (≈ 20 µg/mL) and an MFC [9] of 70.2 µM (≈ 25 µg/mL). For the same compound, the MFC [10] was 70.2 µM (≈ 25 µg/mL), the MFC [11] was 28.1 µM (≈ 10 µg/mL) and the MFC [12] was 56.2 µM (≈ 20 µg/mL). It also gave an MIC [13] of 56.2 µM (≈ 20 µg/mL), an MFC [14] of 70.2 µM (≈ 25 µg/mL) and an MIC [15] of 56.2 µM (≈ 20 µg/mL). The MIC [16] was 21.1 µM (≈ 7.52 µg/mL), the MIC [17] was 28.1 µM (≈ 10 µg/mL) and the MIC [18] was 28.1 µM (≈ 10 µg/mL). It also gave an MBC [19] of 56.2 µM (≈ 20 µg/mL), an MBC [20] of 28.1 µM (≈ 10 µg/mL) and an MBC [21] of 84.2 µM (≈ 30 µg/mL). It also gave an MBC [22] of 28.1 µM (≈ 10 µg/mL), an MBC [23] of 84.2 µM (≈ 30 µg/mL) and an MBC [24] of 56.2 µM (≈ 20 µg/mL). For the same compound, the MIC [25] was 28.1 µM (≈ 10 µg/mL), the MIC [26] was 56.2 µM (≈ 20 µg/mL) and the MIC [27] was 21.1 µM (≈ 7.52 µg/mL). It also gave an MIC [28] of 56.2 µM (≈ 20 µg/mL), an MIC [29] of 21.1 µM (≈ 7.52 µg/mL) and an MIC [30] of 28.1 µM (≈ 10 µg/mL).
In the case of `O=C1N/C(=N\c2nccs2)S/C1=C\c1cc(Br)ccc1O`, the Activity [1] was “Non-toxic”, the inhibition in vivo at 10 µmol/kg [2] was 54.4% and the inhibition [3] was 73%. For the same compound, the pIC50 [4] was 4.19, the inhibition [6] was “inactive” and the MFC [7] was 68 µM (≈ 26 µg/mL). For the same compound, the MIC [8] was 34 µM (≈ 13 µg/mL), the MFC [9] was 34 µM (≈ 13 µg/mL) and the MFC [10] was 68 µM (≈ 26 µg/mL). For the same compound, the MFC [11] was 17 µM (≈ 6.5 µg/mL), the MFC [12] was 34 µM (≈ 13 µg/mL) and the MIC [13] was 34 µM (≈ 13 µg/mL). It also gave an MFC [14] of 34 µM (≈ 13 µg/mL), an MIC [15] of 17 µM (≈ 6.5 µg/mL) and an MIC [16] of 8.5 µM (≈ 3.25 µg/mL). The MIC [17] was 17 µM (≈ 6.5 µg/mL), the MIC [18] was 17 µM (≈ 6.5 µg/mL) and the MBC [19] was 137 µM (≈ 52.4 µg/mL). It also gave an MBC [20] of 34 µM (≈ 13 µg/mL), an MBC [21] of 34 µM (≈ 13 µg/mL) and an MBC [22] of 34 µM (≈ 13 µg/mL). It also gave an MBC [23] of 68 µM (≈ 26 µg/mL), an MBC [24] of 68 µM (≈ 26 µg/mL) and an MIC [25] of 68 µM (≈ 26 µg/mL). The MIC [26] was 17 µM (≈ 6.5 µg/mL), the MIC [27] was 17 µM (≈ 6.5 µg/mL) and the MIC [28] was 34 µM (≈ 13 µg/mL). It also gave an MIC [29] of 9 µM (≈ 3.44 µg/mL) and an MIC [30] of 34 µM (≈ 13 µg/mL).
In the case of `O=C1N/C(=N\c2nccs2)S/C1=C\c1ccc(Cl)cc1Cl`, the Activity [1] was “Non-toxic”, the inhibition in vivo at 10 µmol/kg [2] was 9.9% and the inhibition [3] was 98%. For the same compound, the pIC50 [4] was 4.49, the pIC50 [5] was 3.91 and the inhibition [6] was 54%. For the same compound, the MFC [7] was 56.2 µM (≈ 20 µg/mL), the MIC [8] was 42.1 µM (≈ 15 µg/mL) and the MFC [9] was 56.2 µM (≈ 20 µg/mL). It also gave an MFC [10] of 56.2 µM (≈ 20 µg/mL), an MFC [11] of 42.1 µM (≈ 15 µg/mL) and an MFC [12] of 56.2 µM (≈ 20 µg/mL). It also gave an MIC [13] of 42.1 µM (≈ 15 µg/mL), an MFC [14] of 56.2 µM (≈ 20 µg/mL) and an MIC [15] of 42.1 µM (≈ 15 µg/mL). It also gave an MIC [16] of 28.1 µM (≈ 10 µg/mL), an MIC [17] of 42.1 µM (≈ 15 µg/mL) and an MIC [18] of 28.1 µM (≈ 10 µg/mL). For the same compound, the MBC [19] was 56.2 µM (≈ 20 µg/mL), the MBC [20] was 70.2 µM (≈ 25 µg/mL) and the MBC [21] was 84.2 µM (≈ 30 µg/mL). The MBC [22] was 56.2 µM (≈ 20 µg/mL), the MBC [23] was 98.2 µM (≈ 35 µg/mL) and the MBC [24] was 70.2 µM (≈ 25 µg/mL). The MIC [25] was 21.1 µM (≈ 7.52 µg/mL), the MIC [26] was 70.2 µM (≈ 25 µg/mL) and the MIC [27] was 28.1 µM (≈ 10 µg/mL). For the same compound, the MIC [28] was 84.2 µM (≈ 30 µg/mL), the MIC [29] was 28.1 µM (≈ 10 µg/mL) and the MIC [30] was 56.2 µM (≈ 20 µg/mL).
